Our source for the Activity, IC50 and inhibition values is ChEMBL document CHEMBL1221168, “Activity-based probes that target diverse cysteine protease families” (Nat Chem Biol, 2005).

Activity calls are given as the source filed them. No cut-off for these calls is given here.

Experiment [1] has as its target T1, Procathepsin L (Rattus norvegicus) (UniProt P07154).
T1 sequence (whole entry): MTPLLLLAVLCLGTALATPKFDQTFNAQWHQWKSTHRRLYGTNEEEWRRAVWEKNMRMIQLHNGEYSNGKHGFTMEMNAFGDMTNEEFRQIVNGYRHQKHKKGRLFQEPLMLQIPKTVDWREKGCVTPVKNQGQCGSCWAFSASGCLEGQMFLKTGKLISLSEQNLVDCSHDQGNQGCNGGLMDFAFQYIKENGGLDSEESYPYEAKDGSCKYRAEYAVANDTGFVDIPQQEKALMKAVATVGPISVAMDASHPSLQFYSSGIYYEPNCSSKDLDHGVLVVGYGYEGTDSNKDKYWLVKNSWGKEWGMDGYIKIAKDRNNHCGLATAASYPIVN
Kind of experiment: Binding affinity to cathepsin L in crude rat liver homogenates assessed as protein labeling. The class given is tissue-based. The conditions noted are these: tested as the 125I-labelled form.

The target of experiment [2] is Cathepsin B (Rattus norvegicus, UniProt P00787). The experiment in a line: Binding affinity to cathepsin B in crude rat liver homogenates using [125I]DCG-04 based competition protein labeling by SDS-PAGE method. The class given is tissue-based. In a few lines: (§1)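 Rat liver lysate (50 µg protein in 50 mM sodium acetate, 2 mM DTT, 5 mM MgCl2, pH 5.5) was preincubated with compound from 50 mM DMSO stocks for 30 min at room temperature. [125I]DCG-04 (10^6 c.p.m.) was then added for 45 min at room temperature. Bands were resolved by SDS-PAGE, imaged and quantified, and IC50 was taken from the linear portion of the signal versus inhibitor concentration plot.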

Experiment [3] addresses T2, Pro-cathepsin H (Rattus norvegicus, UniProt P00786).
T2 sequence (P00786 whole entry): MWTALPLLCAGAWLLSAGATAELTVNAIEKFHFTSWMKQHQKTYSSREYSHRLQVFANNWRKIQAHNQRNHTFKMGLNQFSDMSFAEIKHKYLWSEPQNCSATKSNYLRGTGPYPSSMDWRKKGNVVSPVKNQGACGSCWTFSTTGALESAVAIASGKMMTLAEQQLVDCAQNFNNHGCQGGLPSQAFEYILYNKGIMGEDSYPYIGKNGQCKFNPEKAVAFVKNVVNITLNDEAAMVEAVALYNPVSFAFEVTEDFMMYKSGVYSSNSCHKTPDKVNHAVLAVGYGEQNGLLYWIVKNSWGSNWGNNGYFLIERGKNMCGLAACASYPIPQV
Kind of experiment: Binding affinity to cathepsin H in crude rat liver homogenates using [125I]DCG-04 based competition protein labeling by SDS-PAGE method. Format: tissue-based. In a few lines:
as §1

The target in experiment [4] is T3, Cathepsin J (Rattus norvegicus, UniProt Q63088).
T3 sequence (Q63088 whole entry): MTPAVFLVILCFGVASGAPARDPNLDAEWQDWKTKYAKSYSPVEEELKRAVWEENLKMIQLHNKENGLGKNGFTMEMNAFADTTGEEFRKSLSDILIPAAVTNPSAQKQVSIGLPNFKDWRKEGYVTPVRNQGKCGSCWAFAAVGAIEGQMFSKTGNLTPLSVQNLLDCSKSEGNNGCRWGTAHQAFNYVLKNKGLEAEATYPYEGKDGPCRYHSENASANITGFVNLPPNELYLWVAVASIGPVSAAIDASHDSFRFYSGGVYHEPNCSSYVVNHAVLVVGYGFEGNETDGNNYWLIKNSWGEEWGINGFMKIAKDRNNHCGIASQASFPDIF
Kind of experiment: Binding affinity to cathepsin J in crude rat liver homogenates using [125I]DCG-04 based competition protein labeling by SDS-PAGE method. Format: tissue-based. In a few lines:
as §1

For experiment [5], the target named is T4, Dipeptidyl peptidase 1 (Rattus norvegicus, UniProt P80067).
T4 sequence (P80067 whole entry): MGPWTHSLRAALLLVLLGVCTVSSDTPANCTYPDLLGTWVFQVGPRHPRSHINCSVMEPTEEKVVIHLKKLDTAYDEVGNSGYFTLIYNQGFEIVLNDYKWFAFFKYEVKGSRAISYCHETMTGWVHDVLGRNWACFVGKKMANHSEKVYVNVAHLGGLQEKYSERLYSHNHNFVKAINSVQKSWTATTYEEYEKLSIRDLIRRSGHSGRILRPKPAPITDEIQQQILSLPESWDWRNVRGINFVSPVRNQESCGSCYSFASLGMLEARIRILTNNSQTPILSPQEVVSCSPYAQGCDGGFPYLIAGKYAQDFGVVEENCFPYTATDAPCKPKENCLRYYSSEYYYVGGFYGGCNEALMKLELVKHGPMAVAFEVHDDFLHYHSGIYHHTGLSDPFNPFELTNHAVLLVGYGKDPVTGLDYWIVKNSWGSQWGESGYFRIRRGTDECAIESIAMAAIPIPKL
The experiment in a line: Binding affinity to cathepsin C in crude rat liver homogenates using [125I]DCG-04 based competition protein labeling by SDS-PAGE method. Format: tissue-based. In a few lines:
as §1

Experiment [6] addresses Cathepsin Z (Rattus norvegicus) (UniProt Q9R1T3). The experiment in a line: Binding affinity to cathepsin Z in crude rat liver homogenates using [125I]DCG-04 based competition protein labeling up to 50 uM by SDS-PAGE method. The class given is tissue-based. In a few lines: as §1
Experiment [7] addresses Arg-gingipain-1 proteinase (Porphyromonas gingivalis) (UniProt Q51816). The experiment in a line: Binding affinity to Arg-gingipain in total lcrude cell lysates of Porphyromonas gingivalis assessed as protein lebeling. The following applies: tested as the 125I-labelled form.
Experiment [8] deals with Lys-gingipain (Porphyromonas gingivalis (strain ATCC 33277 / DSM 20709 / JCM 12257)) (UniProt B2RLK2). The experiment in a line: Binding affinity to Lys-gingipain in total lcrude cell lysates of Porphyromonas gingivalis assessed as protein lebeling. The following applies: tested as the 125I-labelled form.
Experiment [9] addresses Cathepsin Z (Rattus norvegicus, UniProt Q9R1T3). The experiment in a line: Binding affinity to cathepsin Z in crude rat liver homogenates using [125I]DCG-04 based competition protein labeling by SDS-PAGE method. Format: tissue-based. In a few lines:
as §1

For experiment [10], the target named is Cathepsin B (Rattus norvegicus) (UniProt P00787). Kind of experiment: Binding affinity to cathepsin B in crude rat liver homogenates using [125I]DCG-04 based competition protein labeling up to 50 uM by SDS-PAGE method. Format: tissue-based. A digest of the protocol:
as §1

Experiment [11] has as its target T5, Pro-cathepsin H (Rattus norvegicus) (UniProt P00786).
T5 sequence (whole entry): T2 sequence (P00786 whole entry)
Kind of experiment: Binding affinity to cathepsin H in crude rat liver homogenates using [125I]DCG-04 based competition protein labeling up to 50 uM by SDS-PAGE method. The class given is tissue-based. In a few lines:
as §1

For experiment [12], the target named is T6, Cathepsin J (Rattus norvegicus) (UniProt Q63088).
T6 sequence (whole entry): T3 sequence (Q63088 whole entry)
The experiment in a line: Binding affinity to cathepsin J in crude rat liver homogenates using [125I]DCG-04 based competition protein labeling up to 50 uM by SDS-PAGE method. Format: tissue-based. In a few lines:
as §1

The target in experiment [13] is T7, Dipeptidyl peptidase 1 (Rattus norvegicus) (UniProt P80067).
T7 sequence (whole entry): T4 sequence (P80067 whole entry)
The experiment in a line: Binding affinity to cathepsin C in crude rat liver homogenates using [125I]DCG-04 based competition protein labeling up to 50 uM by SDS-PAGE method. The class given is tissue-based. A digest of the protocol: as §1

Broadly, the IC50 is the concentration that gives 50% inhibition.

On to `CC(=O)N[C@@H](CCCCNC(=O)CCCCC1SC[C@H]2NC(=O)N[C@@H]12)C(=O)N[C@@H](Cc1ccc(O)c(I)c1)C(=O)NCCCCCC(=O)NCC(=O)COC(=O)c1c(C)cccc1C` (stereo partly specified), for which, in experiment [1], the outcome was Active.
With `Cc1cccc(C)c1C(=O)OCC(=O)CNC(=O)[C@H](CC(C)C)NC(=O)OCc1ccccc1`, the IC50 is 0.92 µM in experiment [2], 7.9 µM in [3], 49 µM in experiment [4] and 49 µM in experiment [5]. Moreover, the inhibition result in experiment [6] was “inactive”.
For the compound `CC(=O)N[C@@H](CCCCNC(=O)CCCCC1SC[C@H]2NC(=O)N[C@@H]12)C(=O)N[C@@H](Cc1ccc(O)c(I)c1)C(=O)NCCCCCC(=O)N[C@@H](CC(C)C)C(=O)COC(=O)c1c(C)cccc1C` (stereo partly specified), in experiment [1], the result was Active.
As to `CC(=O)N[C@@H](CCCCNC(=O)CCCCC1SC[C@H]2NC(=O)N[C@@H]12)C(=O)N[C@@H](Cc1ccc(O)c(I)c1)C(=O)NCCCCCC(=O)N[C@@H](CCCCN)C(=O)COC(=O)c1c(C)cccc1C` (stereo partly specified), the result in experiment [7] and in experiment [8] was Active.
Regarding `CC(=O)N[C@@H](Cc1ccc(O)cc1)C(=O)N[C@@H](Cc1ccccc1)C(=O)NCC(=O)COC(=O)c1c(C)cccc1C`, the IC50 in [2] is 0.22 µM; in experiment [9] it was 39 µM; in [3] it was 7.9 µM; in [4] it was 6.4 µM; in experiment [5], 6.4 µM.
With `COc1ccc(C(=O)ONC(=O)CNC(=O)[C@H](Cc2ccccc2)NC(=O)OCc2ccccc2)cc1`, the IC50 in experiment [2] amounted to 1.2 µM; in experiment [9], 1.5 µM; in [3], 6.6 µM; in [4] it was 8.3 µM; in experiment [5], 8.3 µM.
Consider `COc1ccc(C(=O)OCC(=O)CNC(=O)[C@H](Cc2ccccc2)NC(=O)OCc2ccccc2)cc1`, for which the inhibition entry in experiment [10], in experiment [6], in experiment [11], in [12] and in experiment [13] was “inactive” in each case.
With `CC(=O)N[C@@H](CCCCNC(=O)CCCCC1SC[C@H]2NC(=O)N[C@@H]12)C(=O)N[C@@H](Cc1ccc(O)c(I)c1)C(=O)NCCCCCC(=O)N[C@@H](CCCNC(=N)N)C(=O)COC(=O)c1c(C)cccc1C` (stereo partly specified), the result in experiment [7] and in experiment [8] was Active.
For the compound `Cc1cccc(C)c1C(=O)OCC(=O)[C@H](CCCN=C(N)N)NC(=O)[C@H](Cc1ccccc1)NC(=O)OCc1ccccc1`, in experiment [2], the IC50 turned out to be 0.015 µM.
`CC(=O)N[C@@H](Cc1ccc(O)cc1)C(=O)N[C@@H](Cc1ccccc1)C(=O)N[C@@H](CCCNC(=N)N)C(=O)COC(=O)c1c(C)cccc1C`: the IC50 was determined as 0.0073 µM in [2]; 4.7 µM in experiment [9]; 12 µM in experiment [3]; 3.6 µM in [4]; 3.6 µM in experiment [5].
For `Cc1cccc(C)c1C(=O)OCC(=O)CNC(=O)[C@H](Cc1ccccc1)NC(=O)OCc1ccccc1`, the concentration for half-maximal inhibition (IC50) in [2] is 0.12 µM. Further, the inhibition entry in [6], in experiment [11], in experiment [12] and in [13] was “inactive” in each case.
On to `Cc1cccc(C)c1C(=O)OCC(=O)[C@H](CCCNC(=N)N)NC(=O)[C@H](Cc1ccccc1)NC(=O)OCc1ccccc1`, for which the inhibition result in experiment [6], in [11], in experiment [12] and in [13] was “inactive” each time.
